From PubChem
Efa HMGR inh = inhibitors of E. faecalis class II HMGR, primary screen, biochemical, Enterococcus faecalis; HMG-CoA reductase (Enterococcus faecalis, mvaE); purified E. faecalis HMGR, NADPH absorbance 340 nm kinetic; inhibition, % at 10 µM; 190,000 compounds, 0.41% hits; AID 1066, 2008;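 active = inhibition above a set limit, the median over all tested compounds plus 3 SD, cut at about 9.5% in these data; inconclusive = no clear call, values can overlap the other calls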;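 note: enzyme runs in reverse so mevalonate oxidation gives rising NADPH absorbance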
Wee1 stabilizer = Wee1 degradation inhibitors, primary screen, cell-based, HeLa, Wee1K328M-luciferase, luminescence; AID 1321, 2008; Wee1-like protein kinase (Homo sapiens), P30291; 220,000 compounds, 1.2% hits; HeLa Luc-Wee1K328M stability; 100% = proteasome inhibitor MG132 effect; reporter increase, % at 5 µM;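 active = activation above the mean of all tested compounds plus 3 SD, set per screening run, cut at about 8.8% in these data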;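 note: cells exposed to compound for 20 h before luminescence read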
Target sequence (P30291 whole entry K328M): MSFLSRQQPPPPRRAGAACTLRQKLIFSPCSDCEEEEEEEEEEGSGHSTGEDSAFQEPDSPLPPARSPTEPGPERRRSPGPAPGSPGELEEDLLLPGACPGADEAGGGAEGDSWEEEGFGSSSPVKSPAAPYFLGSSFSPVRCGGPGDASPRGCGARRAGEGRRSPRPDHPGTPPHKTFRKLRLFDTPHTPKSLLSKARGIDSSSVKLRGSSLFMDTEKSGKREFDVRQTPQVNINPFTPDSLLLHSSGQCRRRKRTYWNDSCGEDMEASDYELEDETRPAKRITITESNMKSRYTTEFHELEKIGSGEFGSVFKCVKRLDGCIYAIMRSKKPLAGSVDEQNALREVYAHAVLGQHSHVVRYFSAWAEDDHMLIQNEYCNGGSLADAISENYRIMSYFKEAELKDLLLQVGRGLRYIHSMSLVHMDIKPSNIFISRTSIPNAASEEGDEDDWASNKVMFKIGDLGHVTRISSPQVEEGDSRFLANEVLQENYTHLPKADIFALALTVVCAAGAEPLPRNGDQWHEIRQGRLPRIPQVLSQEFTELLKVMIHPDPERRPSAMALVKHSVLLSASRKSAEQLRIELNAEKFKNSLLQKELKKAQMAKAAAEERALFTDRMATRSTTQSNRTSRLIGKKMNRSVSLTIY
PHOSPHO1 block = PubChem AID 1565; 290,000 compounds, 1.1% hits; recombinant PHOSPHO1, absorbance phosphatase assay; inhibition, % at 13.3 µM; Phosphoethanolamine/phosphocholine phosphatase (Homo sapiens), Q8TCT1; in the data active = inhibition above about 60%
RanGTP-Impb inh = inhibitors of RanGTP-importin-beta interaction, primary screen, biochemical, FRET, CFP-Ran, YFP-importin-beta, homogeneous; Ran GTPase (GTP-bound) - importin-beta complex; cell-free CFP-Ran/YFP-importin-beta FRET ratio; inhibition, % (no concentration beside the values); 300,000 compounds, 1.1% hits; AID 2216, 2009;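 active = more than half of the replicate wells show a fall in the fluorescence ratio signal beyond about 16%, limit read from the data, passing the limit was not always enough; inconclusive = exactly half of the replicate wells pass the set limit; inactive = fewer than half of replicates pass the limit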
Runt-SMMHC FRET = inhibitors of RUNX1 Runt–CBFb-SMMHC binding, primary screen, biochemical, FRET, Cerulean-Runt, Venus-CBFb-SMMHC, uHTS. Cerulean-Runt/Venus-CBFb-SMMHC FRET ratio 530/480, 1 h. Runt-related transcription factor 1 (Homo sapiens) + Core-binding factor subunit beta …. inhibition, % at 20 µM. 220,000 compounds, 0.74% hits;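 active = mean inhibition across duplicate retests at 20 µM reaching about 50%, limit read from the data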;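 note: inhibitors lower the FRET ratio by blocking Runt binding to CBFb-SMMHC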
Runt-CBFb FRET = inhibitors of RUNX1 Runt–CBFb binding, primary screen, biochemical, FRET, Cerulean-Runt, Venus-CBFb, uHTS | 220,000 compounds, 0.46% hits | Cerulean-Runt/Venus-CBFb FRET ratio 530/480, 1 h | inhibition, % at 20 µM;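 active = inhibition over about 50% at 20 µM in the single-dose screen, limit read from the data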
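Reagent – Venus-CBFb binding partner, 100 nM · Assay system – Cerulean-tagged RUNX1 Runt domain (FRET donor) fusion protein · Input – 100 nM per protein · Incubation – two 1 h room-temperature incubations shielded from light · Measured by – FRET fluorescence · Medium – Tris buffer pH 7.5 with salts and BSA · Benchmarks – unlabeled CBFb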
YIC FRET counter = YIC intramolecular FRET probe signal interference, dose response, counter-screen for RanGTP-importin-beta inhibitor project, biochemical, fluorescence FRET | Purified YIC probe, intramolecular FRET ratio YFP/CFP | shares compounds with RanGTP-Impb inh | AID 435026, 2010 | IC50, µM | 1,000 compounds, 40% hits;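 active = fitted half-maximal inhibitory concentration no more than tenfold above the top dose tested; inconclusive = flat fit with 30 to 70% activity, or poor fit; inactive = half-maximal concentration beyond tenfold above the top dose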
Hits are given with their value; n = inactive; u = inconclusive; x = no result shown. A selection: hits, their analogues and other compounds. The true share with any hit is near 3.4%.

SMILES	Efa HMGR inh	Wee1 stabilizer	PHOSPHO1 block	RanGTP-Impb inh	Runt-SMMHC FRET	Runt-CBFb FRET	YIC FRET counter
O=c1cc(N2CCN(Cc3ccccc3)CC2)[nH]c(=O)n1-c1ccc(Br)cc1	n	n	n	31	n	n	n
O=C1C(=O)N(CCS(=O)(=O)c2ccccc2)c2ccc(Cl)cc21	x	x	n	39	x	x	n
CCCOc1ccc(/C=N/NC(=O)C(C)Sc2ccccn2)cc1OCC (centres undefined)	n	n	n	n	n	n	x
Cc1cc(-c2nnc(SCC(=O)Nc3ccccc3C)n2N)n[nH]1	x	x	n	n	x	x	x
COc1ccc(NC(=O)c2cc3ccc(O)cc3o/c2=N\O)cc1	x	x	x	28	x	x	51
CCCn1nnnc1SCC(=O)N1C(C)CCCC1C (centres undefined)	x	x	n	n	x	x	x
Cc1ccc(COC(=O)c2ccc3ccccc3n2)cc1	x	x	n	n	x	x	x
Cc1cc(C)c(C#N)c(N2CCCC2)n1	n	n	n	n	n	n	x
CCN(/N=C/C=C/c1ccccc1)c1cc(=O)n(C)c(=O)[nH]1	n	n	n	27	n	n	n
CCS(=O)(=O)N1Cc2ccccc2CC1C(=O)Nc1ccc(F)c(F)c1 (centres undefined)	x	x	n	n	x	x	x
COc1cc(CN2CCN(Cc3c[nH]c4ccccc34)CC2CCO)cc(OC)c1 (centres undefined)	x	x	n	21	x	x	n
Cc1oc2c(CN3CCCC3)c(O)ccc2c(=O)c1Oc1ccccc1Br	n	n	n	n	n	n	x
Cc1[nH]nc2c1C(c1ccoc1)C(C#N)=C(N)O2 (centres undefined)	n	n	x	21	x	x	n
Cc1cc(C)c2nc(N3CCOCC3)c(C#N)cc2c1	x	x	x	24	x	x	19
Cc1cc(C(=O)N2CCc3c([nH]c4ccccc34)C2c2c(F)cccc2Cl)no1 (centres undefined)	n	n	n	27	n	n	n
COc1cccc(-c2ccc(SCc3ccccn3)nn2)c1	n	n	n	n	n	n	x
COc1ccc(/C=N/c2sc3c(c2C#N)CCN(Cc2ccccc2)C3)c(O)c1	n	n	n	n	n	n	x
CCOC(=O)c1cc(S(=O)(=O)Nc2cccc(OC)c2)cn1C	x	x	n	n	x	x	x
CCn1c(=O)cc(N2CCOCC2)[nH]c1=O	n	n	n	24	n	n	n
CC1=Nc2ccccc2/C1=C\c1sc(Nc2ccc(C)cc2)nc1O	n	n	n	21	n	n	n
CCCNc1c(NS(=O)(=O)c2ccc(C3CCCCC3)cc2)c(=O)oc2ccccc12	x	x	n	n	x	x	x
CN(C)S(=O)(=O)c1ccc(N2CCCC2)c(C(=O)NC(c2ccccc2)c2ccccc2)c1	n	n	n	19	n	n	n
COc1ccc(S(=O)(=O)N(C)CC(=O)NCc2ccccn2)cc1	x	x	n	n	x	x	x
CCCC(=O)Oc1ccc2c(C)cc(=O)oc2c1	n	n	n	u	n	n	x
CC(=O)c1ccc(-c2cccs2)s1	n	n	n	19	143	78	29
SMILES	Efa HMGR inh	Wee1 stabilizer	PHOSPHO1 block	RanGTP-Impb inh	Runt-SMMHC FRET	Runt-CBFb FRET	YIC FRET counter
O=C(Nc1ccc(Oc2ccc(Cl)cc2)cc1)c1ncn[nH]1	n	n	n	n	n	n	x
COc1ccc(C(=O)Nc2ccc(S(=O)(=O)Nc3onc(C)c3C)cc2)cc1	n	n	n	27	n	n	n
NC(=S)N/N=C/c1ccc(-c2ccccc2)o1	n	n	n	n	n	n	x
CCc1cc(=O)oc2c(CN3CCN(C)CC3)c(O)c(Cl)cc12	n	n	n	32	91	100	33
Cc1ccccc1/C=N/Nc1ccnc2cc(Cl)ccc12	n	n	n	23	n	n	n
Cc1ccc(/C=C/C(=O)OC(C)C(=O)Nc2ncc(Cl)cc2Cl)o1 (centres undefined)	n	n	n	n	n	n	x
Cn1c(Cl)c(/C=N/OC(=O)C(C)(C)C)c2ccccc21	n	n	n	n	n	n	x
c1ccc(N2CCN(c3nc4cc5c(cc4s3)OCCO5)CC2)cc1	n	n	n	n	n	n	x
CC(C)SCC(=O)Nc1ncc2c(n1)-c1ccccc1CC2	n	n	n	18	n	n	3.5
CC1(C)CC(=O)C=C(NNC(=O)C2CCCCC2)C1	n	n	n	19	n	n	n
S=c1[nH]c2ccc3ccccc3c2[nH]1	n	n	n	17	n	n	n
CCN(CC(=O)Nc1c(F)cccc1F)C(=O)c1cc([N+](=O)[O-])ccc1N1CCCCC1	x	x	x	n	x	x	x
COCCOC(=O)C1=C(C)OC(N)=C(C#N)C1c1ccc2c(c1)OCO2 (centres undefined)	n	n	n	n	n	n	x
Clc1ccc(-c2csc(NNC3=NCCCCC3)n2)cc1	n	n	n	n	n	n	x
Nc1c(C(=O)Nc2ccccc2)c2nc3ccccc3nc2n1CCCN1CCOCC1	x	n	n	28	n	n	30
COc1ccccc1N1CCN(C(=O)/C=C/c2ccc(C)cc2)CC1	n	n	n	20	n	n	n
CCN1C(=O)[C@H]2[C@@H](c3ccc(-c4cccc(Cl)c4)c(OC)c3)N[C@@](C)(C(=O)OC)[C@H]2C1=O	x	x	x	n	x	x	x
